Molecules are shown by their SMILES.

This data set can be described thus: Toxicity liver stage against HepG2, at 10uM. It is filed as cell-based. Details: test concentration 10 uM, cell line HepG2-A16-CD81EGFP. The conditions noted are these: human, HepG2-A16-CD81EGFP cells; read-out: INHIBITION
Put shortly: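 Uninfected HepG2-A16-CD81EGFP cells, 3 × 10^3 per well, 1536-well, plated on prespotted compound at 10 μM final, parasite-free screening media added to match infected plates; puromycin 10 μM positive, DMSO 0.5% negative; run in parallel with 48 h PbLuc assay at 37 °C, 5% CO2; viability by CellTiter-Glo luminescence, normalized to controls.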
As to `CCc1nccn1-c1cncc(C2CCCN2Cc2ccc(F)cc2)n1` (centres undefined), the cytotoxicity at 10 µM is -1.44%.
Take `Cn1c(=O)[nH]c2cc(C(=O)OCCCn3ccccc3=O)ccc21`: the cytotoxicity at 10 µM worked out at 1.34%.
Under `CCSc1ccccc1C(=O)N1CCC(S(=O)(=O)c2nncn2C)CC1` stands 0.595%.
Under `CC(O)CN1CCN(C(=O)c2ccn(-c3cccc(Cl)c3)n2)CC1` (centres undefined) stands -6.8%.
Regarding `CN(C)CCN1CCOCC2(C1)CN(Cc1ccco1)CCO2` (centres undefined), the cytotoxicity at 10 µM is -111%.
With `COC(=O)N1CCN(C(=O)c2ccc(C)c(N3CCNC3=O)c2)CC1`, the cytotoxicity at 10 µM was 3.76%.
For `Cc1cnn(C2CN(CCOc3ccc(C#N)cc3)C2)c1`, the cytotoxicity at 10 µM came out at 1.77%.
Regarding `CCn1cc(CN2CCCN(C(=O)CCCn3cncn3)CC2)cn1`, the cytotoxicity at 10 µM was -12.5%.
Under `Cc1ccc(C(=O)NC2CCN(Cc3nc(C(C)C)no3)CC2)s1` stands 3.82%; under `CC(C)n1nc(CN2CCOCC2)c2c1CN(C(=O)c1ccno1)C2`, 2.62%; under `Cc1cc(F)ccc1N1CCC(N2C[C@@H](CN(C)C)[C@@H](CO)C2)CC1`, -12.1%.
Consider `CCOc1nnc(CN(C)C2CCCN(c3cccnn3)C2)s1` (centres undefined), for which the cytotoxicity at 10 µM is -17.3%.
Under `COc1ccc(C(C)NC(=O)Nc2nnc(C)s2)c(OC)c1` (centres undefined) stands 9.12%; under `CC1=N[C@@]2(CC[C@@H]3CN(S(=O)(=O)C4CC4)C[C@@H]32)C(=O)N1CC(C)C`, -76.8%; under `CCCNCc1ncc(C)c(OC)c1C`, 0.105%.
Under `CN(Cc1cc(Br)cn1C)C(=O)c1cscn1` stands -0.37%; under `O=C1C(NCc2nnc3n2CCCC3)CCN1c1ccccc1F` (centres undefined), -4.92%; under `Oc1ccc(C2Nc3ccccc3C3=NCCCN32)cc1` (centres undefined), -39.1%.
For `CC[C@H]1CN2CC[C@H]1C[C@@H]2CNC(=O)Nc1cc(OC)cc(OC)c1`, the cytotoxicity at 10 µM was determined as 3.39%.
For `CS(=O)(=O)c1cn[nH]c1C1CCCN1C(=O)c1cccnc1` (centres undefined), the cytotoxicity at 10 µM is -14.6%.
The same measure for `CCc1nnc(Nc2cccc(C3CCN(CC4CC4)CC3)n2)s1`: -26.8%; for `CCC/C=C/c1ccc(CN2CCN(C)CC2)cn1`: -8.61%; for `Cc1cc(C2CCCN(C(=O)COc3cccc(F)c3)C2)n[nH]1` (centres undefined): 5.95%.
On to `Cn1c(N2CCOCC2)nc2cc(C(=O)NCc3cccnc3)ccc21`, for which the cytotoxicity at 10 µM was determined as 0.678%.
The same measure for `CC(C)N1CC(C(=O)NCc2ccc(S(=O)(=O)N(C)C)cc2)CC1=O` (centres undefined): 4.44%; for `Cc1nnc(CN(Cc2cccc(Br)c2)C2CC2)o1`: 3.94%; for `CN(C)c1nccc(CNS(=O)(=O)c2cc(Cl)cc(Cl)c2)n1`: -138%.
Under `Cc1cccc(C)c1C(=O)N1C[C@@H](CN2CCOCC2)[C@@H](CO)C1` stands 0.0453%; under `CCN1Cc2c(C(=O)NC(C)C)ncn2-c2ccccc2S1(=O)=O`, -83.9%.
The same measure for `Cn1cc(CN2CCC(F)(F)C3(CCN(c4cccnc4)C3)C2)cn1` (centres undefined): 3.89%; for `Cc1ccc(NS(=O)(=O)c2c[nH]c3ncccc23)nc1`: 6.43%; for `CCc1ncc2c(n1)CN(C(=O)CNC(=O)c1ccccc1)C2`: 2.41%.
With `Cc1nc(CN2Cc3nccn3CC(CN3CCCC3)C2)cs1` (centres undefined), the cytotoxicity at 10 µM was found to be 2.43%.
In the case of `CCCC(C)CN1CCC(n2cc(C3CCCC3)nn2)CC1` (centres undefined), the cytotoxicity at 10 µM amounted to 14.2%.
Take `CCn1ncc2c1CCCC2NCc1cscn1` (centres undefined): the cytotoxicity at 10 µM is -2.42%.
For `N#Cc1ccc(CNCCc2cc(F)cc3c2OCOC3)cc1`, the cytotoxicity at 10 µM stood at 6.58%.
The same measure for `CC(C)CNC(=O)c1cn(C)c(=O)c2ccccc12`: 1.28%.
Consider `CC1(C)CC(N(Cc2ccncc2)Cc2cccnc2)CC(C)(C)N1`, for which the cytotoxicity at 10 µM was -14.6%.
For the compound `O=c1ccc(-n2ccnc2)nn1CCNS(=O)(=O)c1ccc(F)c(Cl)c1`, the cytotoxicity at 10 µM is -4.39%.

Source of the values: ChEMBL document CHEMBL4513216, “Probing the Open Global Health Chemical Diversity Library for Multistage-Active Starting Points for Next-Generation Antimalarials” (ACS Infect Dis, 2020).
